From ChEMBL document CHEMBL1275547, “KHM-1, a novel plasmid-mediated metallo-beta-lactamase from a Citrobacter freundii clinical isolate” (2008)
≈ marks a conversion by molar mass, not a printed value. Calls of active or inactive are those of the source. The calls are words filed in the database; no cut-off is given here.

How the values were obtained:
Escherichia coli [1] = test: Antibacterial activity against Escherichia coli K-12 W1895 transconjugant harboring pCF243 by microdilution method; assay type: functional
Escherichia coli [2] = test: Antibacterial activity against Escherichia coli JM109 harboring recombinant pKHM-1 by microdilution method; assay type: functional
Escherichia coli [3] = test: Antibacterial activity against Escherichia coli JM109 by microdilution method; assay type: functional
In short: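 Microdilution β-lactam susceptibility in E. coli JM109, the host strain for recombinant plasmids such as the pHSG396-based blaKHM-1 clone.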

Escherichia coli [4] = test: Antibacterial activity against Escherichia coli K-12 W1895 by microdilution method; assay type: functional
In short: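 Microdilution β-lactam MICs in E. coli K-12 W1895, the conjugation recipient. Transconjugants carrying the natural blaKHM-1 plasmid were selected on Penassay agar with rifampin (200 μg/ml) and moxalactam (16 μg/ml).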

Escherichia coli [5] = test: Ratio of Kcat to Km for Escherichia coli JM109 harboring recombinant pKHM-1 Beta-lactamase KHM-1 assessed as compound hydrolysis by UV-visible spectrophotometry
In short: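 KHM-1 was purified from E. coli JM109(pKHM-1) on HiTrap Q and Superdex 200 columns, with fractions tracked by 100 μM nitrocefin hydrolysis. Protein was measured by BCA. Hydrolysis was followed spectrophotometrically in 50 mM phosphate pH 7.0 at 25°C under initial-rate conditions. Km and kcat came from Lineweaver-Burk plots as means of three independent experiments, and kcat/Km was calculated from them.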

Escherichia coli [6] = conditions: JM109
Escherichia coli [7] = test: Antibacterial activity against Escherichia coli JM109 harboring recombinant pKHM-1 by microdilution method in presence of Sulbactam; assay type: functional
In short: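 Broth microdilution MIC of ampicillin-sulbactam, combined at a 2:1 ampicillin:sulbactam ratio. The host is E. coli JM109 carrying pKHM-1, a recombinant pHSG396 clone of an EcoRI fragment of pCF243 bearing blaKHM-1, selected on agar with moxalactam (1 μg/ml).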

Citrobacter freundii [8] = test: Antibacterial activity against Citrobacter freundii KHM243 clinical isolate by microdilution method; assay type: functional
Escherichia coli [9] = test: Antibacterial activity against Escherichia coli K-12 W1895 by microdilution method in presence of Sulbactam; assay type: functional
In short: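 β-Lactam susceptibility was measured by microdilution. Ampicillin was tested combined with sulbactam at a fixed 2:1 ampicillin:sulbactam ratio. The E. coli K-12 W1895 strain served as the recipient strain in the conjugation experiments.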

Escherichia coli [10] = test: Antibacterial activity against Escherichia coli K-12 W1895 transconjugant harboring pCF243 by microdilution method in presence of Sulbactam; assay type: functional
In short: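 Broth microdilution MIC of ampicillin-sulbactam, combined at a 2:1 ampicillin:sulbactam ratio. The host is an E. coli K-12 W1895 transconjugant carrying the natural blaKHM-1 plasmid pCF243 from C. freundii KHM243, selected on Penassay broth agar with rifampin (200 μg/ml) and moxalactam.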

Escherichia coli [11] = test: Antibacterial activity against Escherichia coli JM109 by microdilution method in presence of Sulbactam; assay type: functional
In short: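 Microdilution β-lactam susceptibility in E. coli JM109, the host for recombinant plasmids including the pHSG396 construct carrying blaKHM-1. Sulbactam was paired with ampicillin at a fixed 2:1 ampicillin-to-sulbactam ratio.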

Citrobacter freundii [12] = test: Antibacterial activity against Citrobacter freundii KHM243 clinical isolate by microdilution method in presence of Sulbactam; assay type: functional
In short: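 Broth microdilution susceptibility of C. freundii KHM243, a urinary isolate from a catheter-associated UTI patient (1997). Ampicillin was tested with sulbactam at a fixed ampicillin:sulbactam ratio of 2:1.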

Escherichia coli [13] = conditions: JM109; remark: listed apart in the source
Citrobacter freundii [14] = test: Antibacterial activity against Citrobacter freundii KHM243 clinical isolate by microdilution method in presence of clavulanic acid; assay type: functional
In short: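 Broth microdilution MICs of β-lactams against the C. freundii KHM243 urinary isolate. Clavulanic acid was combined with ticarcillin at a fixed 15:1 ticarcillin-to-clavulanate ratio.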

Escherichia coli [15] = test: Antibacterial activity against Escherichia coli JM109 by microdilution method in presence of clavulanic acid; assay type: functional
In short: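 Broth microdilution susceptibility of E. coli JM109, the host strain for pHSG396-based recombinant plasmids. Ticarcillin was tested with clavulanic acid at a fixed ticarcillin:clavulanic acid ratio of 15:1.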

Escherichia coli [16] = test: Antibacterial activity against Escherichia coli K-12 W1895 transconjugant harboring pCF243 by microdilution method in presence of clavulanic acid; assay type: functional
In short: (§1)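 Broth microdilution MICs of β-lactams. Clavulanic acid was tested combined with ticarcillin at a fixed 15:1 ticarcillin:clavulanic acid ratio.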

Escherichia coli [17] = test: Antibacterial activity against Escherichia coli JM109 harboring recombinant pKHM-1 by microdilution method in presence of clavulanic acid; assay type: functional; in short: as §1
Escherichia coli [18] = test: Antibacterial activity against Escherichia coli K-12 W1895 by microdilution method in presence of clavulanic acid; assay type: functional; in short: as §1

Row | Structure (SMILES) | MIC (Escherichia coli [1]) [µg/mL] | MIC (Escherichia coli [2]) [µg/mL] | MIC (Escherichia coli [3]) [µg/mL] | MIC (Escherichia coli [4]) [µg/mL] | kcat/Km (Escherichia coli [5]) | Km (Escherichia coli [6]) [µM] | kcat (Escherichia coli [6]) [s⁻¹] | MIC (Citrobacter freundii [8]) [µg/mL] | further results
1 | CO/N=C(\C(=O)N[C@@H]1C(=O)N2C(C(=O)[O-])=C(C[N+]3(C)CCCC3)CS[C@H]12)c1csc(N)n1 | > 512 | 64 | 0.004 (≈ 0.00832 µM) | 0.002 (≈ 0.00416 µM) |  |  |  |  | 
2 | CC1(C)S[C@@H]2[C@H](NC(=O)Cc3ccccc3)C(=O)N2[C@H]1C(=O)O |  |  |  |  | 1.7 ×10⁴ /M/s | 1340 | 23 |  | 
3 | CC1(C)S[C@@H]2[C@H](NC(=O)[C@H](N)c3ccccc3)C(=O)N2[C@H]1C(=O)O [AMPICILLIN] | 64 (≈ 183 µM) | 16 | 1 (≈ 2.86 µM) | 8 (≈ 22.9 µM) | 1.9 ×10⁴ /M/s | 978 | 19 | 256 (≈ 733 µM) | MIC (Escherichia coli [7]): 16 µg/mL; MIC (Escherichia coli [9]): 1 µg/mL; MIC (Escherichia coli [10]): 64 µg/mL; MIC (Escherichia coli [11]): 0.5 µg/mL; MIC (Citrobacter freundii [12]): 64 µg/mL
4 | C[C@H]1[C@H](NC(=O)/C(=N\OC(C)(C)C(=O)O)c2csc(N)n2)C(=O)N1S(=O)(=O)O [AZTREONAM] | 0.063 (≈ 0.145 µM) | 0.063 |  | 0.031 (≈ 0.0712 µM) |  |  |  |  | Km (Escherichia coli [13]): inactive; kcat (Escherichia coli [13]): inactive
5 | NC(=O)OC[C@@H]1[C@H](NC(=O)/C(=N\OCC(=O)O)c2csc(N)n2)C(=O)N1S(=O)(=O)O [CARUMONAM] | 0.125 (≈ 0.268 µM) | 0.063 | 0.031 (≈ 0.0665 µM) | 0.031 (≈ 0.0665 µM) |  |  |  | 0.25 (≈ 0.536 µM) | 
6 | CCN1CCN(C(=O)N[C@@H](C(=O)N[C@]2(OC)C(=O)N3C(C(=O)O)=C(CSc4nnnn4C)CS[C@@H]32)[C@H](C)O)C(=O)C1=O [CEFBUPERAZONE] | 256 (≈ 408 µM) | 512 | 0.031 (≈ 0.0494 µM) | 0.063 (≈ 0.1 µM) |  |  |  | 128 (≈ 204 µM) | 
7 | CO[C@@]1(NC(=O)CSCC#N)C(=O)N2C(C(=O)O)=C(CSc3nnnn3C)CS[C@@H]21 [CEFMETAZOLE] | 512 (≈ 1090 µM) | > 512 | 0.25 (≈ 0.53 µM) | 0.5 (≈ 1.06 µM) |  |  |  | 512 (≈ 1090 µM) | 
8 | CO[C@@]1(NC(=O)CSC[C@@H](N)C(=O)O)C(=O)N2C(C(=O)O)=C(CSc3nnnn3C)CS[C@@H]21 [CEFMINOX] | > 512 | 512 | 0.25 (≈ 0.481 µM) | 0.125 (≈ 0.241 µM) |  |  |  | 512 (≈ 985 µM) | 
9 | CO/N=C(\C(=O)N[C@@H]1C(=O)N2C(C(=O)O)=C(COC(C)=O)CS[C@H]12)c1csc(N)n1 [CEFOTAXIME] | > 512 | 128 | 0.004 (≈ 0.00878 µM) | 0.008 (≈ 0.0176 µM) |  | 13 | 2180 | 64 (≈ 141 µM) | 
10 | CO[C@@]1(NC(=O)C2SC(=C(C(N)=O)C(=O)O)S2)C(=O)N2C(C(=O)O)=C(CSc3nnnn3C)CS[C@@H]21 (stereo partly specified) [CEFOTETAN] | 512 (≈ 889 µM) | > 512 | 0.031 (≈ 0.0539 µM) | 0.125 (≈ 0.217 µM) |  |  |  | 128 (≈ 222 µM) | 
11 | CO[C@@]1(NC(=O)Cc2cccs2)C(=O)N2C(C(=O)O)=C(COC(N)=O)CS[C@@H]21 [CEFOXITIN] | > 512 | > 512 | 8 (≈ 18.7 µM) | 8 (≈ 18.7 µM) | 1.4 ×10⁷ /M/s | 81 | 1180 | 512 (≈ 1200 µM) | 
12 | CO/N=C(\C(=O)N[C@@H]1C(=O)N2C(C(=O)[O-])=C(C[n+]3ccn4ncccc43)CS[C@H]12)c1nsc(N)n1 [CEFOZOPRAN] | 256 (≈ 497 µM) | 64 | 0.008 (≈ 0.0155 µM) | 0.016 (≈ 0.031 µM) |  |  |  | 16 (≈ 31 µM) | 
13 | CC(C)(O/N=C(\C(=O)N[C@@H]1C(=O)N2C(C(=O)[O-])=C(C[n+]3ccccc3)CS[C@H]12)c1csc(N)n1)C(=O)O [CEFTAZIDIME] | > 512 | > 512 | 0.063 (≈ 0.115 µM) | 0.125 (≈ 0.229 µM) | 1.5 ×10⁷ /M/s | 8 | 118 | > 512 | 
14 | CO/N=C(\C(=O)N[C@@H]1C(=O)N2C(C(=O)O)=C(COC(N)=O)CS[C@H]12)c1ccco1 [CEFUROXIME] | > 512 | > 512 | 8 (≈ 18.9 µM) | 2 (≈ 4.71 µM) |  |  |  | > 512 | 
15 | O=C(Cc1cccs1)N[C@@H]1C(=O)N2C(C(=O)[O-])=C(C[n+]3ccccc3)CS[C@H]12 [CEPHALORIDINE] | 128 (≈ 308 µM) | 64 | 1 (≈ 2.41 µM) | 2 (≈ 4.81 µM) | 1.6 ×10⁸ /M/s | 4.4 | 686 | 512 (≈ 1230 µM) | 
16 | CO[C@@]1(NC(=O)CSC(F)F)C(=O)N2C(C(=O)O)=C(CSc3nnnn3CCO)CO[C@@H]21 [FLOMOXEF] | 256 (≈ 516 µM) | 128 | 0.031 (≈ 0.0624 µM) | 0.031 (≈ 0.0624 µM) |  |  |  | 64 (≈ 129 µM) | 
17 | C[C@@H](O)[C@H]1C(=O)N2C(C(=O)O)=C(SCCNC=N)C[C@H]12 [IMIPENEM ANHYDROUS] | 4 (≈ 13.4 µM) |  |  | 0.063 (≈ 0.21 µM) | 5.6 ×10⁴ /M/s |  |  | 2 (≈ 6.68 µM) | 
18 | C[C@@H](O)[C@H]1C(=O)N2C(C(=O)O)=C(S[C@@H]3CN[C@H](C(=O)N(C)C)C3)[C@H](C)[C@H]12 [MEROPENEM] | 4 (≈ 10.4 µM) | 4 | 0.004 (≈ 0.0104 µM) | 0.004 (≈ 0.0104 µM) | 3.3 ×10⁴ /M/s | 12 | 0.4 | 4 (≈ 10.4 µM) | 
19 | CO[C@@]1(NC(=O)C(C(=O)O)c2ccc(O)cc2)C(=O)N2C(C(=O)O)=C(CSc3nnnn3C)CO[C@@H]21 (stereo partly specified) [MOXALACTAM] | > 512 | > 512 | 0.031 (≈ 0.0596 µM) | 0.063 (≈ 0.121 µM) | 3.9 ×10⁷ /M/s | 71 | 2790 | 256 (≈ 492 µM) | 
20 | CCN1CCN(C(=O)N[C@@H](C(=O)N[C@@H]2C(=O)N3[C@@H]2SC(C)(C)[C@@H]3C(=O)O)c2ccccc2)C(=O)C1=O [PIPERACILLIN] | 16 (≈ 30.9 µM) | 4 | 0.25 (≈ 0.483 µM) | 2 (≈ 3.86 µM) |  |  |  | 4 (≈ 7.73 µM) | 
21 | CC1(C)S[C@@H]2[C@H](NC(=O)[C@H](C(=O)O)c3ccsc3)C(=O)N2[C@H]1C(=O)O [TICARCILLIN] | > 512 | 512 | 2 (≈ 5.2 µM) | 2 (≈ 5.2 µM) |  |  |  | > 512 | MIC (Citrobacter freundii [14]): 512 µg/mL; MIC (Escherichia coli [15]): 2 µg/mL; MIC (Escherichia coli [16]): > 512 µg/mL; MIC (Escherichia coli [17]): 512 µg/mL; MIC (Escherichia coli [18]): 4 µg/mL
